Seven compounds from ChEMBL document CHEMBL1795212, “Synthesis and in vitro antimalarial activity of tetraoxane-amine/amide conjugates” (Eur J Med Chem, 2011) can be followed below.

Series [1] relates to Plasmodium falciparum. The series is described as follows: Antimalarial activity against Plasmodium falciparum W2 assessed as plasmodial LDH activity after 72 hrs. In kind it is functional, organism-based. The following applies: Plasmodium falciparum, W2, 72 h; read-out: IC50. In short, it runs like this: (§1)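 P. falciparum D6 (chloroquine-sensitive) and W2 (chloroquine-resistant) clones screened in vitro alongside Vero cytotoxicity, up to a highest concentration of 12.5; IC50 determined.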

The subject of series [2] is BT-549. The series is described as follows: Cytotoxicity against human BT549 cells up to 25 uM. Format: cell-based. Summed up: (§2)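 Cytotoxicity panel: four cancer lines (SK-MEL, KB, BT-549, SK-OV-3) and two non-cancer lines (Vero, LLC-PK11), tested up to a concentration of 25.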
Series [3] is described as follows: Cytotoxicity against pig LLC-PK11 cells up to 25 uM. In kind it is cell-based, Sus scrofa. In short, it runs like this: as §2
The test system of series [4] is SK-OV-3. The series is described as follows: Cytotoxicity against human SKOV3 cells up to 25 uM. Format: cell-based. Summed up: as §2
Series [5] concerns Vero. The series is described as follows: Cytotoxicity against african green monkey Vero cells at 12.5 uM. In kind it is cell-based. The following applies: chlorocebus sabaeus. In short, it runs like this:
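Mammalian kidney Vero cells screened in vitro for cytotoxicity, in parallel with the antimalarial screen, up to a highest concentration of 12.5.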

The nature of series [6]: Selectivity index, IC50 for african green monkey Vero cells to IC50 for Plasmodium falciparum W2. In kind it is functional. In short, it runs like this: (§3)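 Selectivity index is the cytotoxicity IC50 in Vero cells divided by the antimalarial IC50 against the stated P. falciparum clone (D6 or W2).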
Series [7] can be described thus: Selectivity index, IC50 for african green monkey Vero cells to IC50 for Plasmodium falciparum D6. In kind it is functional. Summed up: as §3
The test system of series [8] is KB. The series is described as follows: Cytotoxicity against human KB cells up to 25 uM. Format: cell-based. In short, it runs like this:
as §2

Series [9] has as its system Plasmodium falciparum. The series is described as follows: Antimalarial activity against Plasmodium falciparum D6 assessed as plasmodial LDH activity after 72 hrs. In kind it is functional, organism-based. The following applies: Plasmodium falciparum, D6, 72 h; read-out: IC50. Summed up:
as §1

Series [10] deals with SK-MEL. The series is described as follows: Cytotoxicity against human SK-MEL cells up to 25 uM. In kind it is cell-based. In short, it runs like this: as §2
Series [11] deals with Vero. The series is described as follows: Cytotoxicity against african green monkey Vero cells up to 25 uM. Format: cell-based. The following applies: chlorocebus sabaeus. Summed up: as §2

Turning to `Cc1ccc(C2OOC(c3ccc(CNc4cccnc4)cc3)OO2)cc1` (configuration not stated), the IC50 (usually the midpoint of a concentration-inhibition curve) in series [1] was found to be 570 nM; in series [9], 380 nM. Besides, the Activity result in [2], in [3], in [4], in series [5], in series [8] and in series [10] was “Non-toxic” throughout. In addition, the Activity result in [11] is listed as “Non-toxic”. Also, the results for the “Ratio IC50” value in [6] and in series [7] were over 22.7 and over 34, respectively.
On to `Cc1ccc(C2OOC(c3ccc(/C=N\c4cccnc4)cc3)OO2)cc1` (configuration not stated), for which the figures for the concentration for half-maximal inhibition (IC50) in series [1] and in series [9] were 800 nM and 750 nM, respectively. The Activity entry in series [2], in series [3], in [4], in series [5], in series [8] and in [10] was “Non-toxic” in each case. Besides, the Activity entry in [11] is “Non-toxic”. For the same compound, the “Ratio IC50” value in series [6] is given as over 16.4; in series [7] it was over 17.6.
`Cc1ccc(C2OOC(c3ccc(C(=O)NCCNc4ccnc5cc(Cl)ccc45)cc3)OO2)cc1` (configuration not stated): the IC50 in [1] is 1500 nM; in [9] it was 1100 nM. Moreover, the Activity result in series [5] is reported as “Non-toxic”. Further, the “Ratio IC50” value is recorded as over 6.3 in series [6] and over 8.5 in series [7].
Turning to `Cc1ccc(C2OOC(c3ccc(/C=N/C4CCCCC4)cc3)OO2)cc1` (configuration not stated), the IC50 in series [1] amounted to 1850 nM; in [9], 1900 nM. The Activity result in series [5] was “Non-toxic”. The figures for the “Ratio IC50” value in [6] and in [7] were over 7 and over 6.8, respectively.
For the compound `Cc1ccc(C2OOC(c3ccc(C(=O)O)cc3)OO2)cc1` (configuration not stated), the IC50 in series [1] is 9260 nM; in series [9], 10600 nM. Besides, in series [5], the Activity entry is listed as “Non-toxic”. For the same compound, the “Ratio IC50” value in series [6] is recorded as over 1.7; in series [7] it was over 1.5.
The matching figures for `CCCNC(=O)c1ccc(C2OOC(c3ccc(C)cc3)OO2)cc1` (configuration not stated): 13900 nM, 8730 nM, “Non-toxic”, over 1 and over 3.4.
The like results for `Cc1ccc(C2OOC(c3ccc(CNc4cccc(C)c4)cc3)OO2)cc1` (configuration not stated) were, in that order, 2380 nM, 2640 nM, “Non-toxic”, over 5.3 and over 4.8.
